Assay results reported in paper PMC6728149 (Science signaling, 2019).
Entries after “also recorded” stand apart in the source; their conditions may differ.

Key:
Assay type in all cases: cell-based, human
MYC = MYC protein levels by immunoblot in MIA PaCa-2 cells; conditions: 6 hours
EGFP-MYC = experiment: GPS-MYC degradation screen; conditions: 6 hours; for effect on EGFP-MYC stability in the GPS-MYC screen: 20 μM
Outline: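 MIA PaCa-2 cells were lentivirally transduced with DsRed-IRES-EGFP-MYC and selected with 2 μg/ml puromycin. Frozen stocks were thawed, grown 2 days, then plated at 20,000 cells/well in 384-well plates. Next day, compound was given in DMEM/2% FBS for 6 h. Controls were DMSO, cycloheximide (final 7.5 μg/ml) and MG132 (final 3.75 μM). Cells were detached with Accumax (20 min, 37 °C) and read by plate flow cytometer for EGFP/DsRed. Values were normalized to control wells; run in duplicate.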

CDK9 = experiment: pPol II; conditions: MIA PaCa-2 cells, 6 hours
Outline: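 After 6 h compound exposure, MIA PaCa-2 lysates were made in 1% Triton buffer, pH 7.4, with protease and phosphatase inhibitors, cleared at 18,000 x g, 15 min, 4 °C, and quantified by Bradford. pPol II and MCL-1 were immunoblotted as CDK9 signaling read-outs.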

CDK8/19 = experiment: pSTAT1; conditions: MIA PaCa-2 cells
Outline: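 CDK8/19 inhibition in compound-treated MIA PaCa-2 cells was read as pSTAT1 by immunoblot. Lysis was in 1% Triton buffer (25 mM Tris pH 7.4) with protease and phosphatase inhibitors; clarification was at 18,000 x g, 15 min, 4 °C. Blots are representative of at least three independent experiments.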

MYC Ser^62 = experiment: pMYC Ser62 immunoblot in MIA PaCa-2 cells; conditions: 30 min
Outline: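 MIA PaCa-2 cells were exposed to CDK9 inhibitors for 30 min. Lysates were cleared at 18,000 x g, 15 min, 4 °C, and protein was quantified by Bradford. pMYC Ser62 and total MYC were immunoblotted.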

MYC mRNA = MYC mRNA by qPCR; conditions: MIA PaCa-2 cells
Outline: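 MIA PaCa-2 cells were compound-treated (6 h where stated). MYC mRNA was measured by qPCR, normalized to GAPDH or BACT mRNA, and analysed by the ddCT method.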

S=C(NCc1ccc2c(c1)OCO2)N1CCN(c2ncnc3c2oc2ccccc23)CC1 [amuvatinib]
endogenous MYC protein levels (MYC): did not increase endogenous MYC in a dose-dependent manner; also recorded: failed to cause a dose-dependent loss of endogenous MYC protein

O=C(Nc1n[nH]c2nc(-c3ccco3)c(Br)cc12)C1CC1 [UNC10112671]
effect on EGFP-MYC stability in the GPS-MYC screen (EGFP-MYC): stabilized MYC

CN1CCN(C(=O)c2ccc3cc(CCNc4ncnc5ccc(C#N)cc45)ccc3c2)CC1 [Senexin B]
endogenous MYC protein levels (MYC): but not MYC protein levels | MCL-1 protein levels (CDK9): absence of a reduction in MCL-1 | pSTAT1 (phosphorylation of STAT1 at S727) (CDK8/19): reduction in pSTAT1

CC(C)(C)c1cnc(CSc2cnc(NC(=O)C3CCN(CC(=O)NCCOCCOCCOCCNc4cccc5c4C(=O)N(C4CCC(=O)NC4=O)C5=O)CC3)s2)o1 (stereo not shown) [THAL-SNS-032]
MYC phosphorylation at Ser^62 (MYC Ser^62): decreased MYC phosphorylation at Ser^62

CCOc1cc(N2CCC(O)CC2)ccc1Nc1ncc2c(n1)N(C)c1ccccc1C(=O)N2C [XMD8–92]
phosphorylation of RNA polymerase II (pPol II) at S2 (CDK9): did not reduce phosphorylation of the CDK9 substrate Pol II

CN(C)CCOc1ccc(-c2nc(-c3ccncc3)c(-c3ccc4c(c3)CC/C4=N\O)[nH]2)cc1.Cl.O [UNC10112687]
effect on EGFP-MYC stability in the GPS-MYC screen (EGFP-MYC): destabilized MYC

COc1cc(N2CCN(C)CC2)ccc1Nc1nccc(-c2cn(C)c3cnccc23)n1 [AZ191]
endogenous MYC protein levels (MYC): failed to cause a dose-dependent loss of endogenous MYC protein

COc1ncc2cc(C(=O)Nc3cc(C(=O)NCc4cccc(Cl)c4)ccc3Cl)c(=O)[nH]c2n1 [TC-S 7004]
endogenous MYC protein levels (MYC): failed to cause a dose-dependent loss of endogenous MYC protein

COC(=O)Nc1nc2ccc(Oc3ccc(NC(=O)Nc4ccccc4)cc3)cc2[nH]1 [UNC10112731]
MYC mRNA levels (MYC mRNA): not due to increased transcription | effect on EGFP-MYC stability in the GPS-MYC screen (EGFP-MYC): increased EGFP-MYC without affecting DsRed | EGFP-MYC and endogenous MYC levels in GPS-MYC cells (EGFP-MYC; secondary validation, flow cytometry and immunoblot): dose-dependent increase in EGFP-MYC and endogenous MYC levels
